Paper PMC7686291 (Psychopharmacology, 2020)
Where a name gives a salt, the structure may show the parent alone.

How the values were obtained:
[1] = target: dopamine transporters (DAT) (Rattus norvegicus, UniProt P23977); experiment: Transporter release assay, [3H]MPP+ via DAT, rat brain synaptosomes; assay type: biochemical; details: for Emax: read-out: DAT release %Emax; for Times more potent than MDA at DAT release / Times more potent than MDMA at DAT release: ratio of EC50 values, synaptosomes; for DAT release %Emax: % of maximal release defined with 10 μM tyramine
How it was run: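 Striatal synaptosomes from male Sprague-Dawley rats, prepared in 10% sucrose containing 1 μM reserpine; no unlabeled blockers added. Loaded 1 h to steady state with 9 nM [3H]MPP+ in Krebs-phosphate buffer; test compound at various concentrations added for 30 min. Ended by rapid vacuum filtration and scintillation counting of filter-bound radioactivity. EC50 by non-linear regression; efficacy relative to maximal release by 10 μM tyramine.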

[2] = target: norepinephrine transporters (NET) (Rattus norvegicus, UniProt Q63380); experiment: Transporter release assay, [3H]MPP+ via NET, rat brain synaptosomes; assay type: biochemical; details: for Emax: read-out: NET release %Emax; for Times more potent than MDA at NET release / Times more potent than MDMA at NET release: ratio of EC50 values, synaptosomes; for NET release %Emax: % of maximal release defined with 10 μM tyramine
How it was run: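 Male Sprague-Dawley rat whole brain minus striatum and cerebellum gave synaptosomes in 10% sucrose with 1 μM reserpine, 100 nM GBR12935 and citalopram. After 1 h preloading with 9 nM [3H]MPP+ in Krebs-phosphate buffer, incubated 30 min with varied test compound concentrations. Filtration, then scintillation counting of retained radioactivity. EC50 from non-linear regression; efficacy as % of 10 μM tyramine release.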

[3] = target: serotonin transporters (SERT) (Rattus norvegicus, UniProt P31652); experiment: Transporter release assay, [3H]5-HT via SERT, rat brain synaptosomes; assay type: biochemical; details: for Emax: read-out: SERT release %Emax; for SERT release %Emax: % of maximal release defined with 100 μM tyramine
How it was run: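 Synaptosomes from whole brain minus striatum and cerebellum of male Sprague-Dawley rats, made in 10% sucrose with 1 μM reserpine plus 100 nM GBR12935 and nomifensine. Preloaded 1 h to steady state with 5 nM [3H]5-HT in Krebs-phosphate buffer, then incubated 5 min with test compound at various concentrations. Stopped by vacuum filtration; retained label counted by scintillation. EC50 from non-linear regression; efficacy as % of release by 100 μM tyramine.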

[4] = tested on: extracellular 5-HT in nucleus accumbens; experiment: In vivo microdialysis in nucleus accumbens, dialysate 5-HT; parameters: species or system rat; details: male rats
How it was run: (§1)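 Male Sprague-Dawley rats (300–400 g) were fitted with a jugular catheter and a nucleus accumbens guide cannula under pentobarbital (60 mg/kg i.p.), with ≥1 week recovery. Probes (2×0.5 mm) were perfused with Ringers' at 0.6 μL/min overnight. 20-min dialysates were assayed by microbore HPLC-ECD. After three stable baselines: i.v. dose at time zero, threefold higher dose at 60 min. Saline 1 mL/kg controls; n = 7/group; % baseline; dose × time ANOVA, Bonferroni.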

conscious male rats = experiment: Horizontal ambulation; assay type: in vivo, rat; details: for Duration of behavioral activation (forward ambulation) post-injection: i.v.
How it was run: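 Conscious, tethered male Sprague-Dawley rats (300–400 g) with jugular catheters were placed overnight in photobeam arenas during accumbens microdialysis. Horizontal-plane movement was counted in 20-min bins over 120 min. Two i.v. injections: first dose at time zero, threefold higher dose 60 min later. Saline (1 mL/kg) controls; n = 7/group. Data normalized to three preinjection bins; dose × time ANOVA versus saline with Bonferroni tests.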

[5] = tested on: human transporters (DAT, SERT); details: cited from earlier work; for DAT/SERT ratio in transfected cells: ref Luethi et al. 2019; for DAT/SERT ratio from uptake inhibition potencies: transfected HEK cells, human transporters, ref Rickli et al. 2015
[6] = tested on: extracellular dopamine in nucleus accumbens; experiment: In vivo microdialysis in nucleus accumbens, dialysate dopamine; parameters: species or system rat; details: male rats; for Peak increase of dialysate dopamine above baseline: 1.0 mg/kg i.v. given 60 min after 0.3 mg/kg
How it was run: as §1

[7] = tested on: dialysate dopamine in corpus striatum; details: oral 0.08 mmol/kg (~17 mg/kg), male CD-1 mice, ref Fuwa et al. 2016; cited from earlier work
[8] = tested on: dialysate 5-HT in corpus striatum; details: ref Fuwa et al. 2016, cited from earlier work
mice = details: ref Dolan et al. (2017), cited from earlier work
rats = rats trained with MDMA 1.5 mg/kg i.p., ref Dolan et al. (2017), cited from earlier work
[9] = 3 mg/kg i.v. given 60 min after 1 mg/kg
[10] = ratio of EC50 values, synaptosomes
[11] = 1.0 mg/kg i.v. given 60 min after 0.3 mg/kg

Sequence of norepinephrine transporters (NET) (Q63380 1-617): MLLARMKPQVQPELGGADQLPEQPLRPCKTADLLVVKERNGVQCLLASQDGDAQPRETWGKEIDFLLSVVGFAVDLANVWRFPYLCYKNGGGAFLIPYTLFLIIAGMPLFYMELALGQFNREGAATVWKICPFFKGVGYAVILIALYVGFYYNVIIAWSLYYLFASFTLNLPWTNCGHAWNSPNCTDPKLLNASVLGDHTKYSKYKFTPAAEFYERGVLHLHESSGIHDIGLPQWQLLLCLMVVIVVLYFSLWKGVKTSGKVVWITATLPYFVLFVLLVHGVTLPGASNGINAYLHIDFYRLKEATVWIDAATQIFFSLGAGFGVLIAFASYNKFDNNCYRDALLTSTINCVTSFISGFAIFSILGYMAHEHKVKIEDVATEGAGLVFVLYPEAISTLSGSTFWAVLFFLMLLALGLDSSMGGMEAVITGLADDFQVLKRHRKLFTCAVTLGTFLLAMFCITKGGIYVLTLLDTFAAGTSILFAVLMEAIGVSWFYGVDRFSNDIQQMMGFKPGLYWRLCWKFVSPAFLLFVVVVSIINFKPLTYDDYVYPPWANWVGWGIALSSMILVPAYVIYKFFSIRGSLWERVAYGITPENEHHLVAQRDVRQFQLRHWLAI
Sequence of serotonin transporters (SERT) (P31652 whole entry): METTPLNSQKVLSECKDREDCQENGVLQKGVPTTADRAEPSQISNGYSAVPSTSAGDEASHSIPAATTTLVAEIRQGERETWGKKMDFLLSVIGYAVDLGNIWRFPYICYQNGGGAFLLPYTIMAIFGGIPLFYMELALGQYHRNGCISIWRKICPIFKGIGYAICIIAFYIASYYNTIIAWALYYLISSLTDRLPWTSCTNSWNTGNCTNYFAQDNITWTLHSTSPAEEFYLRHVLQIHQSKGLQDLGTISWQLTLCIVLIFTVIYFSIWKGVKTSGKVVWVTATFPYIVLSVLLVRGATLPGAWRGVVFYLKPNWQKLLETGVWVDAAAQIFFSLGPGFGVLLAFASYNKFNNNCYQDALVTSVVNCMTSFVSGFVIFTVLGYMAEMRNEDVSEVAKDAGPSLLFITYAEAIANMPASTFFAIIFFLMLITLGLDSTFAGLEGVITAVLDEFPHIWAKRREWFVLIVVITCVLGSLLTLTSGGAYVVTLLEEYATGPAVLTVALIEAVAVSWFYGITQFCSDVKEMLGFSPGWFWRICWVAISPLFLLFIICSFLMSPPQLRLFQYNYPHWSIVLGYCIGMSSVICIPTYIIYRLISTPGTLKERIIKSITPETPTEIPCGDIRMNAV
Sequence of dopamine transporters (DAT) (P23977 whole entry): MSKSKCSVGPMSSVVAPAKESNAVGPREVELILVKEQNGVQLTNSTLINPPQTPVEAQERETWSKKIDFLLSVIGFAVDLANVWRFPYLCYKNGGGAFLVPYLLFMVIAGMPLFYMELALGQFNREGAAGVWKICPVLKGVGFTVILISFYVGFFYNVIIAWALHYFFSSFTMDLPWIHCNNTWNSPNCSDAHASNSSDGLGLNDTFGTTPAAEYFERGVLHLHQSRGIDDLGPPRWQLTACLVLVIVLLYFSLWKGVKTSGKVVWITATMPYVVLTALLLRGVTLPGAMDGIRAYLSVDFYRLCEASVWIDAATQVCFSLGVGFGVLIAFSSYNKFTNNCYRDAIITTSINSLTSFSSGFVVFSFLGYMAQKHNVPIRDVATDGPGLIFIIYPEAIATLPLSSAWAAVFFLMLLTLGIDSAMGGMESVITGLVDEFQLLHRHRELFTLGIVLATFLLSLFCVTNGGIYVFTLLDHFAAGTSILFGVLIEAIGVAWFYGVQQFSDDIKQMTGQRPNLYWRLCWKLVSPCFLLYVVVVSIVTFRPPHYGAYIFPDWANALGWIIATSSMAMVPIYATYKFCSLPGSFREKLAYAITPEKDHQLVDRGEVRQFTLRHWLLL

Row | SMILES | EC50 [1] | Emax [1] | EC50 [2] | Emax [2] | EC50 [3] | Emax [3] | Duration of behavioral activation (forward ambulation) post-injection (conscious male rats) | DAT/SERT ratio in transfected cells [5] | Times more potent than MDA at DAT release [1] | Times more potent than MDA at NET release [2] | Times more potent than MDA at SERT release [3, 10] | Peak increase of dialysate dopamine above baseline [6] | Peak effect on dialysate 5-HT above baseline [4, 11] | Peak effect on ambulation above baseline (conscious male rats; [11]) | DAT/SERT ratio from uptake inhibition potencies [5] | DAT release %Emax [1] | Times more potent than MDMA at DAT release [1] | NET release %Emax [2] | Times more potent than MDMA at NET release [2] | SERT release %Emax [3] | also measured
1 | CC(N)Cc1ccc2c(c1)OCO2 (racemic) [MDA, (±)-3,4-Methylenedioxyamphetamine HCl, reference compound] | 106 ± 7 nM | 104% | 47 ± 7 nM | 91% | 162 ± 28 nM | 109% | at least 2 h | 0.25 |  |  |  |  |  |  |  |  |  |  |  |  | Peak effect on dialysate 5-HT above baseline ([4]; 1 mg/kg i.v., first dose): 4.6 fold; Peak effect on dialysate 5-HT above baseline [4, 9]: 11.2 fold; Fold less potent than 5-APB and 6-APB at increasing dialysate 5-HT ([4]; in vivo microdialysis, i.v.): 3 fold; Effect on locomotion vs saline (post hoc analysis) (conscious male rats; 1 mg/kg i.v., first dose): did not significantly increase locomotion; Peak effect on ambulation above baseline (conscious male rats; [9]): 30 fold; Ambulation above baseline at the 120 min point (conscious male rats; 60 min after 3 mg/kg i.v.): about 18 fold
2 | CNC(C)Cc1ccc2c(c1)OCO2 (racemic) [MDMA, (±)-3,4-methylenedioxymethamphetamine HCl, reference compound] | 120 ± 8 nM | 101% | 90 ± 13 nM | 99% | 85 ± 16 nM | 104% |  | 0.12 |  |  |  |  |  |  |  |  |  |  |  |  | 
3 | CC(N)Cc1ccc2occc2c1 (stereo not shown) [5-APB, 1-(1-Benzofuran-5-yl)propan-2-amine] | 31 ± 3 nM | 103% | 21 ± 4 nM | 103% | 19 ± 2 nM | 104% | at least 2 h |  | 3.4 fold | 2–3 times | 8.5 fold | 6.7 fold | 17.7 fold | 21 fold | 0.05 |  |  |  |  |  | Times more potent than 5-MAPB at SERT release [3, 10]: 3.4 times; Effect on dialysate dopamine vs saline (post hoc test) ([6]; 0.3 mg/kg i.v.): failed to significantly increase dopamine levels; Increase of dialysate 5-HT ([4]; 20 min after 0.3 mg/kg i.v.): 5.7 fold; Dialysate 5-HT above baseline at the 120 min point ([4]; 120 min point, 60 min after 1.0 mg/kg i.v.): 11.3 fold; Ambulation above baseline at the 120 min point (conscious male rats; 60 min after 1.0 mg/kg i.v.): 14.0 fold; Increase in dialysate dopamine [7]: 8 fold; Increase in dialysate 5-HT ([8]; oral 0.08 mmol/kg (~17 mg/kg), corpus striatum, male CD-1 mice): 23 fold; Time the rise in extracellular 5-HT was maintained post-injection ([8]; oral 0.08 mmol/kg, mice): up to 3 h; ED50 for increase of forward locomotion (mice; i.p.): 3.27 mg/kg; Potency to stimulate activity, fold greater than that of MDMA (mice; Gatch et al. 2019): at least 3 fold; ED50 to substitute for the MDMA stimulus cue (rats; i.p.): 0.27 mg/kg; Substitution for the discriminative stimulus effects of MDMA (rats): fully substitutes
4 | CNC(C)Cc1ccc2occc2c1 (stereo not shown) [5-MAPB] |  |  |  |  |  |  |  |  |  |  |  |  |  |  |  | 103% | at least 3 times | 99% | ≥ 3.75 times | 103% | Times more potent than MDMA at SERT release [3, 10]: up to 2.5 times
5 | CC(N)Cc1ccc2ccoc2c1 (stereo not shown) [6-APB, 1-(1-benzofuran-6-yl)propan-2-amine] | 10 ± 1 nM | 101% | 14 ± 2 nM | 98% | 36 ± 5 nM | 100% | at least 2 h |  | 10 fold | 2–3 times | 4.5 fold | 8.4 fold | 16 fold | 24 fold | 0.29 |  |  |  |  |  | Increase of dialysate dopamine ([6]; 20 min after 0.3 mg/kg i.v.): 2.6 fold; Increase of dialysate dopamine ([6]; 40 min after 0.3 mg/kg i.v.): 3.3 fold; Effect on locomotion vs saline (post hoc analysis) (conscious male rats; 0.3 mg/kg i.v.): failed to result in significant increases in locomotion
6 | CNC(C)Cc1ccc2ccoc2c1 (stereo not shown) [6-MAPB] |  |  |  |  |  |  |  |  |  |  |  |  |  |  |  | 106% | at least 3 times | 100% | ≥ 3.75 times | 106% | Times more potent than MDMA at SERT release [3, 10]: up to 2.5 times
